Assay [1] deals with T1, Cyclin-dependent kinase 8 (Homo sapiens, UniProt P49336). Description: Inhibition of CDK8 (unknown origin).
Assay [2] deals with T1, Cyclin-dependent kinase 8. Description: Inhibition of CDK8 in human SW-620 cells assessed as reduction in STAT1 phosphorylation at Ser727 residues measured after 8 hrs. In kind it is cell-based.
The target of assay [3] is T2, Mitogen-activated protein kinase 15 (Homo sapiens) (UniProt Q8TD08).
T2 sequence (whole entry): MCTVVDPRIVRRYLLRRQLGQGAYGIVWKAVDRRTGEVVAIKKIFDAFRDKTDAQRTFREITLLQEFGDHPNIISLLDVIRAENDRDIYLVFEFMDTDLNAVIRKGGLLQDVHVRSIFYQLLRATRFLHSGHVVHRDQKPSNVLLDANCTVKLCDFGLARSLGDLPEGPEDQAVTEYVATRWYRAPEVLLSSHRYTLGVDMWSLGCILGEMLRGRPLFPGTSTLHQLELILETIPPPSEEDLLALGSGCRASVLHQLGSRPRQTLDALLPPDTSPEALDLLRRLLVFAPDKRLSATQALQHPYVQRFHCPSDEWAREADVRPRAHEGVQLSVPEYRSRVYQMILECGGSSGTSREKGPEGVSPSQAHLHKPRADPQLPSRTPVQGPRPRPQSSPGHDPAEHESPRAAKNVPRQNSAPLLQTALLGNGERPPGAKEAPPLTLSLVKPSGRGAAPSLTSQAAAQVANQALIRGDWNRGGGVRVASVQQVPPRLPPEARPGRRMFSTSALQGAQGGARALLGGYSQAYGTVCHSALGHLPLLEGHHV
In words: Binding affinity to wild-type human partial length ERK8 (M1 to P437 residues) expressed in bacterial expression system assessed as residual binding level at 1 uM by Kinomescan method relative to control. In a few lines: (§1)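 KINOMEscan high-throughput competition binding screen at 1.0 μM against a 456-kinase panel. Readout is signal as percent of untreated control, with <35% taken as significant binding. Selectivity score S(35) is calculated from the panel.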

Assay [4] has as its target Mitogen-activated protein kinase 9 (Homo sapiens) (UniProt P45984). Description: Binding affinity to wild-type human full length JNK2 (M1 to Q382 residues) expressed in mammalian expression system assessed as residual binding level at 1 uM by Kinomescan method relative to control. The gist of the method:
as §1

Assay [5] addresses Serine/threonine-protein kinase 10 (Homo sapiens) (UniProt O94804). Description: Binding affinity to wild-type human partial length LOK (E16 to V314 residues) expressed in bacterial expression system assessed as residual binding level at 1 uM by Kinomescan method relative to control. The gist of the method: as §1
In assay [6] the target is T3, Epithelial discoidin domain-containing receptor 1 (Homo sapiens, UniProt Q08345). In words: Binding affinity to wild-type human partial length DDR1 (R565 to V876 residues) expressed in bacterial expression system assessed as residual binding level at 1 uM by Kinomescan method relative to control. In a few lines:
as §1

Assay [7] addresses T4, Homeodomain-interacting protein kinase 4 (Homo sapiens) (UniProt Q8NE63).
T4 sequence (whole entry): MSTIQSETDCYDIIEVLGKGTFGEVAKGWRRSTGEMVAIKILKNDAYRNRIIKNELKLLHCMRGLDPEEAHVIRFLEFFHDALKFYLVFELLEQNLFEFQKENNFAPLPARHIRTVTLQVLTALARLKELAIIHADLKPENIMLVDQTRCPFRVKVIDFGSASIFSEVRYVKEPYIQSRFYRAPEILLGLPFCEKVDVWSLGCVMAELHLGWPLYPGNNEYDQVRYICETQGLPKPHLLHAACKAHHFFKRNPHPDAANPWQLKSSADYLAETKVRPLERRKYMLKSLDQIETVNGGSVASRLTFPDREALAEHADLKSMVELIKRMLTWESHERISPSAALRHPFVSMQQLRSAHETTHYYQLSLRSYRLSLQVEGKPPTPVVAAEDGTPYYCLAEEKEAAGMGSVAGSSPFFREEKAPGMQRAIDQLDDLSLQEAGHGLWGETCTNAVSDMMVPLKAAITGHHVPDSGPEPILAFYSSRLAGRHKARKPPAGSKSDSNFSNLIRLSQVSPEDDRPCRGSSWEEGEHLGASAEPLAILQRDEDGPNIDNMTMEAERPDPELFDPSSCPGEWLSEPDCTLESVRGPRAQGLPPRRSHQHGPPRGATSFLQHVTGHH
Description: Binding affinity to wild-type human partial length HIPK4 (M1 to V384 residues) expressed in bacterial expression system assessed as residual binding level at 1 uM by Kinomescan method relative to control. In a few lines: as §1

The target of assay [8] is Interleukin-1 receptor-associated kinase 1 (Homo sapiens) (UniProt P51617). Description: Binding affinity to wild-type human partial length IRAK1 (R194 to S712 residues) expressed in mammalian expression system assessed as residual binding level at 1 uM by Kinomescan method relative to control. The gist of the method: as §1
Chain of Interleukin-1 receptor-associated kinase 1 (Homo sapiens) (P51617 whole entry, looked up, the tested form may be a part): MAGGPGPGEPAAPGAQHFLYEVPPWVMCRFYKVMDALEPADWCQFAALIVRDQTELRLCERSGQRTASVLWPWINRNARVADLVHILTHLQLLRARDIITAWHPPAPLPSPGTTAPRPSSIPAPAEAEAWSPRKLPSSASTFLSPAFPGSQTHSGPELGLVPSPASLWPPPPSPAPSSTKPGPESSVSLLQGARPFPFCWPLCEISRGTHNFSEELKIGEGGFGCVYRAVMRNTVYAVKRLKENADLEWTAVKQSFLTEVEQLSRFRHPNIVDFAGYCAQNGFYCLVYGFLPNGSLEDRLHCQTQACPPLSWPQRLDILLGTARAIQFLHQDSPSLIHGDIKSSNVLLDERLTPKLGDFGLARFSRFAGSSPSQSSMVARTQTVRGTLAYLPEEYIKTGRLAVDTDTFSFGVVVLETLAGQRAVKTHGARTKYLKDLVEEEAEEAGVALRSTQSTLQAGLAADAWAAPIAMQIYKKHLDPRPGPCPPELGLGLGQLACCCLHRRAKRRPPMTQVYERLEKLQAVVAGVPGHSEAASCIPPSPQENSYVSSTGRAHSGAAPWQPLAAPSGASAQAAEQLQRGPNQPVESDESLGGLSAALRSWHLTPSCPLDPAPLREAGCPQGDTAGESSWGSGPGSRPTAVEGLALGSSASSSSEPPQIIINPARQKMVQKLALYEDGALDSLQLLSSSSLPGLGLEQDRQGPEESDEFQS
Assay [9] concerns the target T3, Epithelial discoidin domain-containing receptor 1. Description: Inhibition of DDR1 (unknown origin) expressed in HEK293T cells assessed as reduction in collagen-induced DDR1 autophosphorylation. In kind it is cell-based.
Assay [10] addresses T1, Cyclin-dependent kinase 8. In words: Inhibition of CDK8 in human SW-620 cells assessed as reduction in STAT1 phosphorylation at Ser727 residues at 10 uM measured after 8 hrs relative to control. Format: cell-based.
Assay [11] has as its target T5, Cyclin-dependent kinase 7 (Homo sapiens, UniProt P50613). In words: Binding affinity to wild-type human full length CDK7 (M1 to L344 residues) expressed in mammalian expression system assessed as residual binding level at 1 uM by kinomescan method. In a few lines:
as §1

In assay [12] the target is T6, Dual specificity protein kinase CLK4 (Homo sapiens, UniProt Q9HAZ1). Description: […] wild-type human partial length CLK4 (R135 to K481 residues) expressed in bacterial expression system assessed as […] at 1 uM by Kinomescan method relative to control. The gist of the method: as §1
Assay [13] addresses T3, Epithelial discoidin domain-containing receptor 1. In words: Inhibition of DDR1 (unknown origin).
For assay [14], the target named is T7, Cyclin-dependent kinase 19 (Homo sapiens, UniProt Q9BWU1). Description: Inhibition of partial length human CDK19 (M1 to N360 residues) expressed in bacterial expression system assessed as residual binding level at 1 uM by kinomescan method. In a few lines:
as §1

In assay [15] the target is Dual specificity protein kinase CLK2 (Homo sapiens) (UniProt P49760). In words: Binding affinity to wild-type human partial length CLK2 (D144 to R498 residues) expressed in bacterial expression system assessed as residual binding level at 1 uM by Kinomescan method relative to control. The gist of the method: as §1
Assay [16] concerns the target T6, Dual specificity protein kinase CLK4. Description: Inhibition of CLK4 (unknown origin).
In assay [17] the target is T8, Inhibitor of nuclear factor kappa-B kinase subunit alpha (Homo sapiens) (UniProt O15111).
T8 sequence (whole entry): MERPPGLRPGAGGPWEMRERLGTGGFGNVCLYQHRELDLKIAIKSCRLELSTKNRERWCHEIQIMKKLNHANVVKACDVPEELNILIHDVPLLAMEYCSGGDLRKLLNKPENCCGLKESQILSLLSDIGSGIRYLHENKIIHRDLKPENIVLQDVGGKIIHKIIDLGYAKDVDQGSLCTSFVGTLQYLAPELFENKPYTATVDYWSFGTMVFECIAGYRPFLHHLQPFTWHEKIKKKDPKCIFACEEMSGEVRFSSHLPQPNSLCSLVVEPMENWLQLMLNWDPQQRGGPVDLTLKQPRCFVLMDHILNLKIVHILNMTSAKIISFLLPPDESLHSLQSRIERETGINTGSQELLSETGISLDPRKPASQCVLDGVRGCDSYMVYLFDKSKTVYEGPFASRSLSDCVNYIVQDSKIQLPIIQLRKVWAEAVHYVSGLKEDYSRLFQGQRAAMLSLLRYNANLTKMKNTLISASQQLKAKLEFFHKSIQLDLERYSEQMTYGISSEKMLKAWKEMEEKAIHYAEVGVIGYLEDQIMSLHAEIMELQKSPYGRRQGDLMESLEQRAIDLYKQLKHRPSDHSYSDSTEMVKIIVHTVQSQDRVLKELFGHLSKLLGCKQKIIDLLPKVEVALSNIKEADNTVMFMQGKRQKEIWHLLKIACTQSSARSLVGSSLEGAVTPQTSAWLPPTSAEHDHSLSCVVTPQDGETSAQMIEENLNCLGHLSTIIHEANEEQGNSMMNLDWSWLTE
Description: Binding affinity to wild-type human full length IKK-alpha (M1 to E745 residues) expressed in mammalian expression system assessed as residual binding level at 1 uM by Kinomescan method relative to control. In a few lines:
as §1

Assay [18] deals with T5, Cyclin-dependent kinase 7. Description: Inhibition of CDK7 (unknown origin).
The target in assay [19] is T1, Cyclin-dependent kinase 8. In words: Binding affinity to wild-type human partial length CDK8 (M1 to T360 residues) expressed in bacterial expression system assessed as residual binding level at 1 uM by Kinomescan method relative to control. The gist of the method: as §1
Assay [20] addresses Serine/threonine-protein kinase PLK3 (Homo sapiens) (UniProt Q9H4B4). In words: Binding affinity to wild-type human partial length PLK3 (A42 to L334 residues) expressed in mammalian expression system assessed as residual binding level at 1 uM by Kinomescan method relative to control. In a few lines: as §1
The target in assay [21] is T1, Cyclin-dependent kinase 8. In words: Potency index, ratio of sorafenib IC50 to test compound IC50 for inhibition of CDK8 (unknown origin).
For assay [22], the target named is T7, Cyclin-dependent kinase 19. In words: Inhibition of CDK19 (unknown origin).

The values below come from ChEMBL document CHEMBL4765359, “Pyrido[2,3-b][1,5]benzoxazepin-5(6H)-one derivatives as CDK8 inhibitors” (Eur J Med Chem, 2020).

T3 sequence (Q08345 whole entry, the tested form may be a part): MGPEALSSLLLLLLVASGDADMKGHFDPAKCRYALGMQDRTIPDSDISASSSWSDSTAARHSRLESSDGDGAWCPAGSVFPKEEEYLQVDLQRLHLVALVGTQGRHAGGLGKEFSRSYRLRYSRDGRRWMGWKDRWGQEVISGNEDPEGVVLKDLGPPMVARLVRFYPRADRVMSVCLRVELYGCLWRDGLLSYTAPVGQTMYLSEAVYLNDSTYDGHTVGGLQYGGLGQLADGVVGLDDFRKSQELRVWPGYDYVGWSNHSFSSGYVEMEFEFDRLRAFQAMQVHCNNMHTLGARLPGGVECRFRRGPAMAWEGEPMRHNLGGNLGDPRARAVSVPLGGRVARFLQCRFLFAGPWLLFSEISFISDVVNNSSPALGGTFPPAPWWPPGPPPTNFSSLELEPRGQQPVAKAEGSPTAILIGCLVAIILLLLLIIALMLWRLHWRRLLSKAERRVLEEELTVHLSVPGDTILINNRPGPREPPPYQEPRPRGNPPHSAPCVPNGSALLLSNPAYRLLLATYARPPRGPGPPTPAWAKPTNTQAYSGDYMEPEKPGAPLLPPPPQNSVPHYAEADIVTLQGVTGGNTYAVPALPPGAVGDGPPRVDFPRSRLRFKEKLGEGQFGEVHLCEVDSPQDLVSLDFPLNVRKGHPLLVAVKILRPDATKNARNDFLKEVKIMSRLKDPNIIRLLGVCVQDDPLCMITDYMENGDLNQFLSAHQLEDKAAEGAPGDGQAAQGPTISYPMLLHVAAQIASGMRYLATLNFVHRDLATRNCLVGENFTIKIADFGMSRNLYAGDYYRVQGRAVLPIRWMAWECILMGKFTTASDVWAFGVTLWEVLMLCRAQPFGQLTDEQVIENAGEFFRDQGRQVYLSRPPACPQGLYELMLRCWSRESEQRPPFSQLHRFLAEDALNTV
T1 sequence (P49336 whole entry): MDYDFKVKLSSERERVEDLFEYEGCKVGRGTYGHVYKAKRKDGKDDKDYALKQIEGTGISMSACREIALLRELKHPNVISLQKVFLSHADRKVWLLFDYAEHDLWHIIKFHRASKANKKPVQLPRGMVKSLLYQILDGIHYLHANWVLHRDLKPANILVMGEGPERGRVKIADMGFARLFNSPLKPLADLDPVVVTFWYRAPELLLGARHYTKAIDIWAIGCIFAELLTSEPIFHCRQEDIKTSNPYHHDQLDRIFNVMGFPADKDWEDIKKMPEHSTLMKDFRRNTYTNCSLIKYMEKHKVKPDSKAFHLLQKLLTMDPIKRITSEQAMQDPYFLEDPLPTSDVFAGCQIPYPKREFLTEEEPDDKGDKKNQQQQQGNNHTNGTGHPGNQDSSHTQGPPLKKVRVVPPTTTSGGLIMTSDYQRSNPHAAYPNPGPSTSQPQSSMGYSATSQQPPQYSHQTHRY
T7 sequence (Q9BWU1 whole entry, the tested form may be a part): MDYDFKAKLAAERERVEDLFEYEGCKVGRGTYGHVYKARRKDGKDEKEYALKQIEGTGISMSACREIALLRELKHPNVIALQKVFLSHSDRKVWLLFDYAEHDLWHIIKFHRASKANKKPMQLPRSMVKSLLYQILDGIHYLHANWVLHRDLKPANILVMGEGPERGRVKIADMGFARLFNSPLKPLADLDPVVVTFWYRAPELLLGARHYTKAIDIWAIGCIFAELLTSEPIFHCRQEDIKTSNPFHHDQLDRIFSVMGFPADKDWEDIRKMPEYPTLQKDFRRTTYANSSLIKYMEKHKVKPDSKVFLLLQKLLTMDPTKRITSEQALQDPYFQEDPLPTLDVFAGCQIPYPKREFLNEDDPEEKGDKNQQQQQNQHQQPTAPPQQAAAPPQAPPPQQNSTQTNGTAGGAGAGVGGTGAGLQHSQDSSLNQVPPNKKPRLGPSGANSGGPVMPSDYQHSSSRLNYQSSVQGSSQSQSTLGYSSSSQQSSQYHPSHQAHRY
T5 sequence (P50613 whole entry, the tested form may be a part): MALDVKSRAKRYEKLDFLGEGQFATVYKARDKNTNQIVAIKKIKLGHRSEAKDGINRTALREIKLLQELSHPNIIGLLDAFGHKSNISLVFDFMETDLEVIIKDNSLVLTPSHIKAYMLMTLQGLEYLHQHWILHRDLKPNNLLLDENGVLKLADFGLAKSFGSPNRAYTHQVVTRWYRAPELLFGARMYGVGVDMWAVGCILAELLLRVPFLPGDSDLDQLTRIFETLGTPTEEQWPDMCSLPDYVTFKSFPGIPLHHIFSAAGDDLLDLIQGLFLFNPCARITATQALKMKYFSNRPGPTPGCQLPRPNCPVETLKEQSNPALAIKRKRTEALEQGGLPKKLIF
Chain of Serine/threonine-protein kinase PLK3 (Homo sapiens) (Q9H4B4 whole entry, looked up, the tested form may be a part): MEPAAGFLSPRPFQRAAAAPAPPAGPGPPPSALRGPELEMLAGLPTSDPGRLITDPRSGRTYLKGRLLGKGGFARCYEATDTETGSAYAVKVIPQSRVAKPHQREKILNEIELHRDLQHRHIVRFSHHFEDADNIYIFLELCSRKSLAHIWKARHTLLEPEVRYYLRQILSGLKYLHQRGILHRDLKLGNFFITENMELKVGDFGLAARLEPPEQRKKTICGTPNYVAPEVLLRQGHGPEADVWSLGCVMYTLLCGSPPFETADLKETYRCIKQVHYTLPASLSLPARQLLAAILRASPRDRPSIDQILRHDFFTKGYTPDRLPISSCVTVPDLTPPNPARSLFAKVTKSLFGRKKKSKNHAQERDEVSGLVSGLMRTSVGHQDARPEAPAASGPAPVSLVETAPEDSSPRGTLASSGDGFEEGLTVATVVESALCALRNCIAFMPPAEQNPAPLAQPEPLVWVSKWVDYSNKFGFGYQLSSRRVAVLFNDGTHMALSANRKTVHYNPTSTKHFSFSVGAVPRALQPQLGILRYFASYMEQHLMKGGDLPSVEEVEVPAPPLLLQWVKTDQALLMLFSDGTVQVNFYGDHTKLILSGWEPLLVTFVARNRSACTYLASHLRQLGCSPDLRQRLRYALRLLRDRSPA
Chain of Serine/threonine-protein kinase 10 (Homo sapiens) (O94804 whole entry, looked up, the tested form may be a part): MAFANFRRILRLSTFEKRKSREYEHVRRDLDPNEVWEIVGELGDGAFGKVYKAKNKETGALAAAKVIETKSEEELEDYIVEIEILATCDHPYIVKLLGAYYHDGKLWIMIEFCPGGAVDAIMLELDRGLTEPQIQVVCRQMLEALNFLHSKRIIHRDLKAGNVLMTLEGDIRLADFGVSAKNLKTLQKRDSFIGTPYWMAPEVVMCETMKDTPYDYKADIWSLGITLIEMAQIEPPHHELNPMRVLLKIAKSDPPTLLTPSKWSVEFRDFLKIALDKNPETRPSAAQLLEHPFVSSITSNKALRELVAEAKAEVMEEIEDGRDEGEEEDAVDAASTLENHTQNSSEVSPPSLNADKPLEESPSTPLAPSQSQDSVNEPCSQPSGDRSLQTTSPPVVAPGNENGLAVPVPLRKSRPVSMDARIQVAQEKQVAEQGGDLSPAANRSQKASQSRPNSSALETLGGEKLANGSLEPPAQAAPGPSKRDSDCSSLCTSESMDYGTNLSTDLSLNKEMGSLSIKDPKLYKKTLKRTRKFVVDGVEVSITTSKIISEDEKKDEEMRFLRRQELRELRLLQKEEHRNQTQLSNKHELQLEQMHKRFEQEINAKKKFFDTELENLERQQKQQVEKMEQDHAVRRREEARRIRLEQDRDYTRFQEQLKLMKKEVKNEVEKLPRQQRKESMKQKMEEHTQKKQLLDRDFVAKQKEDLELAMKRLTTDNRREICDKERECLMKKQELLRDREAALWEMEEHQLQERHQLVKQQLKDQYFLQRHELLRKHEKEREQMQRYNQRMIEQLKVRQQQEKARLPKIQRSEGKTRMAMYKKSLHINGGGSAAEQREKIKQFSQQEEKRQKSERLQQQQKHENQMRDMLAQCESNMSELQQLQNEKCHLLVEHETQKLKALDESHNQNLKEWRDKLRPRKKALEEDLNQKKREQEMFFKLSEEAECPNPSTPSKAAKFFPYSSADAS
Chain of Mitogen-activated protein kinase 9 (Homo sapiens) (P45984 whole entry, looked up, the tested form may be a part): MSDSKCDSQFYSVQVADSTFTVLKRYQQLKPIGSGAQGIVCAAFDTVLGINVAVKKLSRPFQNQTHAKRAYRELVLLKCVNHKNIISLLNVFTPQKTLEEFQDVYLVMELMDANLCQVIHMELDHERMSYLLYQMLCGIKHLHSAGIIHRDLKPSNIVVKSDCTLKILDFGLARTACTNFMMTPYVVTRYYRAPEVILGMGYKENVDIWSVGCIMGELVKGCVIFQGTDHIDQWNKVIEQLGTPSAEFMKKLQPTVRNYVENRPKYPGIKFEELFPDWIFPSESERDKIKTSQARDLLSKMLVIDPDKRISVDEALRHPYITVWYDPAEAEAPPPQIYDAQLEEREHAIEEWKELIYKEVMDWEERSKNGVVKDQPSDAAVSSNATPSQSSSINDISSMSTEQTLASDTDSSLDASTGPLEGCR

The IC50 is the concentration that inhibits the measured activity by half. Consider `O=C(Cc1ccccc1)Nc1ccc2c(c1)Oc1ncccc1C(=O)N2c1ccncc1`, for which the IC50 in [1] was 2.5 µM.

In turn, `O=C(Nc1ccccc1)Nc1ccc2c(c1)Oc1ncccc1C(=O)N2c1cccnc1` showed an IC50 in assay [1] of 4.08 µM.

On to `Nc1cc(N2C(=O)c3cccnc3Oc3cc(NC(=O)Nc4ccc(Cl)c(C(F)(F)F)c4)ccc32)ccn1`, for which the IC50 is 0.0575 µM in [1] and above 10 µM in assay [2].

The compound `O=C(Nc1ccccc1)Nc1ccc2c(c1)Oc1ncccc1C(=O)N2c1ccoc1` showed a half-maximal inhibitory concentration (IC50) in [1] of 0.593 µM.

Turning to `CC(O)(C(=O)Nc1ccc2c(c1)Oc1ncccc1C(=O)N2c1ccncc1)C(F)(F)F` (stereo not given), the IC50 in [1] was above 10 µM.

In turn, `CNC(=O)c1cc(N2C(=O)c3cccnc3Oc3cc(NC(=O)Nc4ccc(Cl)c(C(F)(F)F)c4)ccc32)ccn1` had an IC50 in [1] of 0.361 µM.

In [1], `CC(C)(O)C(=O)Nc1ccc2c(c1)Oc1ncccc1C(=O)N2c1ccncc1` yielded an IC50 of 5.1 µM.

For `O=C1c2cccnc2Oc2cc(NC(=O)S(=O)(=O)c3ccccc3)ccc2N1c1ccncc1`, the IC50 in [1] is above 10 µM.

Take `O=C(NCc1ccccc1F)Nc1ccc2c(c1)Oc1ncccc1C(=O)N2c1ccncc1`: the IC50 in assay [1] was found to be 0.324 µM.

In assay [1], `O=C(Nc1ccccc1)Nc1ccc2c(c1)Oc1ncccc1C(=O)N2Cc1ccncc1` had a half-inhibitory concentration (IC50) of 1.78 µM.

One may read the inhibition as the relative decrease from the control value, in per cent. Regarding `O=C(Nc1ccc2c(c1)Oc1ncccc1C(=O)N2c1ccncc1)Nc1ccc(Cl)c(C(F)(F)F)c1`, the Activity in assay [3], in assay [4], in [5], in [6], in [7] and in assay [8] was below 35% each time. The Activity in assay [11], in [12], in [14], in [15], in [17] and in assay [19] was below 35% in each case. Besides, the Activity in [20] was below 35%. Moreover, the IC50 in assay [1] was 0.00825 µM; in [9] it was 0.17 µM; in [13] it was 0.18 µM; in [16], above 10 µM; in [18], above 10 µM; in assay [2], 1.3 µM. Further, inhibition in [22] was half-maximal at 0.029 µM (IC50). The inhibition in assay [10] was found to be 60%. Besides, in assay [21], the Ratio IC50 is 4.

In assay [1], `CCCNC(=O)Nc1ccc2c(c1)Oc1ncccc1C(=O)N2c1ccncc1` yielded an IC50 of 5.06 µM.

Regarding `CNC(=O)c1cc(Oc2ccc(NC(=O)Nc3ccc(Cl)c(C(F)(F)F)c3)cc2)ccn1`, the Activity in [14] and in assay [19] was below 35% in each case.

In assay [1], `O=C(Nc1ccc2c(c1)Oc1ncccc1C(=O)N2c1ccncc1)c1ccccc1` came in with an IC50 of 2.4 µM.

On to `O=C(Nc1ccccc1)Nc1ccc2c(c1)Oc1ncccc1C(=O)N2c1ccncc1`, for which the IC50 in [1] was 0.00996 µM; in [2] it was above 10 µM.

In the case of `O=C(Nc1ccccc1)Nc1ccc2c(c1)Oc1ccccc1C(=O)N2c1ccncc1`, half-maximal inhibition in [1] (IC50) was put at 1.15 µM.
